Experimental data: ChEMBL document CHEMBL2010757, “Cholinestrase inhibitory effects of geranylated flavonoids from Paulownia tomentosa fruits” (Bioorg Med Chem, 2012)

How the values were obtained:
Acetylcholinesterase [1] = target: T1, Acetylcholinesterase (Homo sapiens, UniProt P22303); experiment: Mixed type inhibition of human erythrocyte AChE using acetylthiocholine iodide as substrate by Lineweaver-Burk double-reciprocal-plot and dixon plot analysis
In short: (§1)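 Human erythrocyte AChE (0.25 U/mL) with sample in 100 mM sodium phosphate pH 8.0, 10 min room temperature preincubation; started with DTNB (3.3 mM) and acetylthiocholine iodide (1 mM). Thiolate formation read at 412 nm, triplicate. IC50 as concentration for 50% inhibition; mode by Lineweaver–Burk plots over rising substrate and inhibitor, Ki by Dixon plot.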

Acetylcholinesterase [2] = target: T1, Acetylcholinesterase; experiment: Ratio of eriodictyol IC50 to compound IC50 for human erythrocyte AChE
Acetylcholinesterase [3] = target: T1, Acetylcholinesterase; experiment: Binding affinity to human erythrocyte AChE
In short: (§2)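 hAChE at 5 U/mL in 100 mM sodium phosphate pH 8.0 titrated with successive inhibitor additions. Excitation 276 nm, emission 300–400 nm, slits 2.0 nm, at 18 and 37 °C; triplicate means. Affinity constant KA and n from log[(F0−F)/F] = logKA + n log[Q] for static quenching.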

Acetylcholinesterase [4] = target: T1, Acetylcholinesterase; experiment: Inhibition of human erythrocyte AChE assessed as acetylthiocholine iodide hydrolysis after 10 mins preincubation by spectrophotometry; in short: as §1
Butyrylcholinesterase [5] = target: T2, Butyrylcholinesterase (Equus caballus, UniProt Q9N1N9); experiment: Mixed type inhibition of equine BChE using butyrylthiocholine iodide as substrate by Lineweaver-Burk double-reciprocal-plot and dixon plot analysis
In short: (§3)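 Equine serum BChE (0.05 U/mL) mixed with sample in 100 mM sodium phosphate pH 8.0, held 10 min at room temperature; started with DTNB (3.3 mM) and butyrylthiocholine iodide (1 mM). 5-Thio-2-nitrobenzoate read at 412 nm, triplicate. IC50 as concentration giving 50% inhibition; kinetics by Lineweaver–Burk plots at rising substrate and inhibitor levels, Ki from Dixon plot.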

Butyrylcholinesterase [6] = target: T2, Butyrylcholinesterase; experiment: Inhibition of equine BChE assessed as butyrylthiocholine iodide hydrolysis after 10 mins preincubation by spectrophotometry; in short: as §3
Acetylcholinesterase [7] = target: T1, Acetylcholinesterase; experiment: Reversible inhibition of human erythrocyte AChE using assessed as acetylthiocholine iodide hydrolysis by spectrophotometry; conditions: TDE = time-dependent effect
In short: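 hAChE (0.25 U/mL) with 1 mM acetylthiocholine in 100 mM sodium phosphate pH 8.0 at 37 °C, read continuously by spectrophotometer for 300 s. Reversibility from initial velocity versus enzyme amount at several inhibitor levels. Enzyme preincubated with inhibitor 0–60 min in 10 min steps; residual velocity (v/v0) followed; progress curves at one inhibitor level fitted by nonlinear regression.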

Acetylcholinesterase [8] = target: T1, Acetylcholinesterase; experiment: Binding affinity to human erythrocyte AChE assessed as fluorescence quenching by microplate reader; in short: as §2

T2 sequence (Q9N1N9 whole entry): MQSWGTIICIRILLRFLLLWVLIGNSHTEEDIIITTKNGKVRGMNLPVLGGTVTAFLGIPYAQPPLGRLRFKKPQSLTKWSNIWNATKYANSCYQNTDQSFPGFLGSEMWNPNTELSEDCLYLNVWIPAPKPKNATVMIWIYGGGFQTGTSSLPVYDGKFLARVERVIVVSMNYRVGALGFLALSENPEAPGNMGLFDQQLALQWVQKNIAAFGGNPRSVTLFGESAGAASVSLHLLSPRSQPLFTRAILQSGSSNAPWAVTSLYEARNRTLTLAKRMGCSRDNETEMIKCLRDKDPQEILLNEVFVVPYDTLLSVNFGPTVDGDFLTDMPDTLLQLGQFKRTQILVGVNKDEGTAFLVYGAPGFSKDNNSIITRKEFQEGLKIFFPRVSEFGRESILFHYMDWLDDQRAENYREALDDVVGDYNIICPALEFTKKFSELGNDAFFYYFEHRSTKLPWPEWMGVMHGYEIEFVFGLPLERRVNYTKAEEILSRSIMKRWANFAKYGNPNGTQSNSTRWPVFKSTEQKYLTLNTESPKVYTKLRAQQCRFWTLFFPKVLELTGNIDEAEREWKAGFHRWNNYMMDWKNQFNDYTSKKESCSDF
T1 sequence (P22303 whole entry): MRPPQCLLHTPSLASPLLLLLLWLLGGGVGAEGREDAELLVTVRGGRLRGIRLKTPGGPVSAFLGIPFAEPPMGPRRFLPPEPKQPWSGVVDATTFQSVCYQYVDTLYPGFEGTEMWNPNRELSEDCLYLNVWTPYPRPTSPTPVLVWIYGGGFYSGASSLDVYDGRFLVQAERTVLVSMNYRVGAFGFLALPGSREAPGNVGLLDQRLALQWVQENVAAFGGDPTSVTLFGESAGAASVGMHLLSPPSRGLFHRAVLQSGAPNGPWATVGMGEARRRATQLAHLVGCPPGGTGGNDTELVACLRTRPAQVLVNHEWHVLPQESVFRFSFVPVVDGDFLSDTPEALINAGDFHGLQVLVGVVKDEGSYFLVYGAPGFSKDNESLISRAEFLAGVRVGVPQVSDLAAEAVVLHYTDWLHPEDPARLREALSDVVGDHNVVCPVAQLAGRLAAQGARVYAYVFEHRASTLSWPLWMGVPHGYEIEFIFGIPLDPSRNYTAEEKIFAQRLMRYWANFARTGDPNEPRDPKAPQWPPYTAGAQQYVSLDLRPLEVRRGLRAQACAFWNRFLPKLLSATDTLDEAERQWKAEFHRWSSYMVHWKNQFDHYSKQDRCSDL

Row | Compound | Ki (Acetylcholinesterase [1]) [µM] | Ratio IC50 (Acetylcholinesterase [2]) | Ka (Acetylcholinesterase [3]) [×10³ L/M] | IC50 (Acetylcholinesterase [4]) [µM] | inhibition (Acetylcholinesterase [4]) | Ki (Butyrylcholinesterase [5]) [µM] | IC50 (Butyrylcholinesterase [6]) [µM] | inhibition (Acetylcholinesterase [7]) | KSV (Acetylcholinesterase [8]) [×10⁵ L/M]
1 | CC(C)=CCC/C(C)=C/Cc1c(O)cc2c(c1O)C(=O)C[C@@H](c1ccc(O)c(O)c1)O2 [NYMPHAEOL A] | 8.4 | 200 | 5.49 | 7.2 | Dose-dependent effect | 1.2 | 1.4 | tde | 0.0577
2 | COc1cc(C2CC(=O)c3c(cc(O)c(C/C=C(\C)CCC=C(C)C)c3O)O2)cc(OC)c1O (configuration not stated) |  |  |  | 316 |  | 75.2 | 80 |  | 
3 | O=C1C[C@@H](c2ccc(O)cc2)Oc2cc(O)cc(O)c21 [NARINGENIN] |  |  |  | 2040 |  |  | 1490 |  | 
4 | COc1c(O)cc(C2Oc3cc(O)c(C/C=C(\C)CCC=C(C)C)c(O)c3C(=O)[C@@H]2O)cc1O (some centres not stated) | 16.9 |  | 4.54 | 15.6 | Dose-dependent effect | 4.5 | 3.8 | tde | 0.0369
5 | COc1ccc([C@H]2Oc3cc(O)c(C/C=C(\C)CCC=C(C)C)c(O)c3C(=O)[C@@H]2O)cc1O | 34.3 |  | 2.7 | 31.9 | Dose-dependent effect | 18.7 | 12.7 | tde | 0.0285
6 | COc1c(O)cc(C2CC(=O)c3c(cc(O)c(C/C=C(\C)CCC=C(C)C)c3O)O2)cc1O (configuration not stated) | 30.1 |  |  | 22.9 | Dose-dependent effect | 7.6 | 6.4 | tde | 
7 | COc1cc([C@@H]2CC(=O)c3c(cc(O)c(C/C=C(\C)CCC=C(C)C)c3O)O2)ccc1O | 150 |  |  | 109 | Dose-dependent effect | 23.6 | 24.5 | tde | 
8 | CC(C)=CCC/C(C)=C/Cc1c(O)cc2c(c1O)C(=O)C[C@@H](c1ccc(O)cc1)O2 [BONANNIONE A] | 120 |  |  | 91.5 | Dose-dependent effect | 22.2 | 20.6 | tde | 
9 | CNC(=O)Oc1ccc2c(c1)[C@]1(C)CCN(C)[C@@H]1N2C [PHYSOSTIGMINE] |  |  |  |  |  |  | 3.7 |  | 
10 | O=C1C[C@@H](c2ccc(O)c(O)c2)Oc2cc(O)cc(O)c21 [ERIODICTYOL] |  |  |  | 1660 |  |  | 1120 |  | 
11 | COc1ccc([C@@H]2CC(=O)c3c(O)cc(O)cc3O2)cc1O [HESPERETIN] |  |  |  | 2480 |  |  | 1770 |  | 
12 | COc1ccc([C@@H]2CC(=O)c3c(cc(O)c(C/C=C(\C)CCC=C(C)C)c3O)O2)cc1O | 94.5 |  | 0.924 | 92.4 | Dose-dependent effect | 23.5 | 25.6 | tde | 0.0103
13 | COc1cc([C@H]2Oc3cc(O)c(C/C=C(\C)CCC=C(C)C)c(O)c3C(=O)[C@@H]2O)ccc1O | 68.2 |  |  | 48.5 | Dose-dependent effect | 18.2 | 11.2 | tde | 
